The values below come from ChEMBL document CHEMBL1158364, “Synthesis and pharmacological evaluation of 2(3H)-furanones and 2(3H)-pyrrolones, combining analgesic and anti-inflammatory properties with reduced gastrointestinal toxicity and lipid peroxidation” (Eur J Med Chem, 2009).

Data set [1] deals with Rattus norvegicus. Briefly: Antiinflammatory activity in Wistar rat assessed as inhibition of carrageenan-induced paw odema at 20 mg/kg, po pretreated 30 mins pre-carrageenan challenge measured after 2 hrs relative to control. In kind it is functional. In outline: (§1)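 Wistar rats of either sex, 180–200 g, six per group; vehicle 0.5% CMC given orally. […] in sterile 0.9% NaCl, 0.1 mL, injected sub-plantar into the right hind paw 30 min after dosing. Paw volume read by saline-displacement plethysmometer at 2 and 3 h. % inhibition = (Vc−Vt)/Vc × 100.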

Data set [2] deals with Rattus norvegicus. As to the kind of experiment: Antiinflammatory activity in Wistar rat assessed as inhibition of carrageenan-induced paw odema at 20 mg/kg, po pretreated 30 mins pre-carrageenan challenge measured after 3 hrs relative to control. In kind it is functional. In outline: as §1
Data set [3] relates to Mus musculus. Briefly: Central analgesic activity in Swiss albino mouse assessed as reaction time required to elicit thermal stimulus-induced hind paw licking at 20 mg/kg, po after 60 mins by Turner hotplate method. In kind it is functional. In short, it runs like this:
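Swiss albino mice of either sex, 25–30 g, six per group. Compounds given orally in 1% CMC; controls received vehicle only. Hot plate held at 53 ± 0.5 °C. Reaction time is the interval from placement on the plate to hind-paw licking or jumping. Measured before dosing (0 min) and 1 h after oral dosing.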

The subject of data set [4] is Mus musculus. As to the kind of experiment: Peripheral analgesic activity in Swiss albino mouse assessed as inhibition of acetic acid-induced writhing response at 20 mg/kg, po pretreated 1 hr before acetic acid challenge. In kind it is functional. Further details: scale not given: the % may be the effect or the level left. In short, it runs like this:
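Swiss albino mice of either sex, 25–30 g, housed singly and habituated 30 min in the test cage. Compounds given orally in 1% CMC; controls received 1% CMC. One hour after dosing, 0.10 mL 1% acetic acid was given i.p. Writhes were counted over 30 min and % protection derived versus control.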

Data set [5] deals with Rattus norvegicus. As to the kind of experiment: Gastrointestinal toxicity in albino rat assessed ulcer index at 60 mg/kg, po after 17 hrs. In kind it is organism-based. Details: dose 60 mg/kg, route oral. The note with it: in vivo. In short, it runs like this: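 Fasted albino rats (150–200 g; food, not water, withheld 24 h), groups of six, dosed orally at 60 mg/kg; controls got 1% methyl cellulose suspension. Normal diet for 17 h, then sacrifice. Stomach opened along greater curvature, washed, mucosa scored under magnifying glass (0.5 redness to 3.0 for >5 ulcers); severity index = treated group mean score minus control mean.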

The next data set deals with Gastric mucosa. As to the kind of experiment: Inhibition of lipid peroxidation assessed as malondialdehyde level per mg of protein in gastric mucosa isolated from albino rat treated 60 mg/kg, po by UV spectrophotometry. In kind it is functional. In outline:
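After the ulcer scoring, gastric mucosa was scraped and homogenized in 1.8 mL ice-cold 1.15% KCl. Supernatant (1 mL) received 0.5 mL 30% TCA and 0.5 mL 0.8% TBA, then was heated 30 min at 80 °C. Tubes were chilled 10 min on ice and centrifuged 3000 rpm for 15 min before absorbance was read (TBARS/MDA, Ohkawa method).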

On to `O=C1OC(c2ccc(Cl)cc2)=C/C1=C\c1ccccc1Cl`, for which the results for the inhibition in vivo at 20 mg/kg in the data set on Rattus norvegicus [1] and in the data set with Rattus norvegicus [2] were 62.7% and 81.5%, respectively. Moreover, the figures for the Activity in the data set on Mus musculus [3], in the data set with Mus musculus [4] and with Gastric mucosa were 12.69 s, 53.01% and 0.494 nmol/mg protein, respectively. The compound further came in with a UI in the data set with Rattus norvegicus [5] of 0.2.
As for `COc1cc(/C=C2\C=C(c3ccc(Cl)cc3)OC2=O)ccc1OC(C)=O`, the inhibition in vivo at 20 mg/kg in the data set with Rattus norvegicus [1] stood at 24%; with Rattus norvegicus [2], 37%. The UI in the data set on Rattus norvegicus [5] came to 0.3. The Activity in the data set on Gastric mucosa came to 0.597 nmol/mg protein.
In the same order, the values of `O=C1OC(c2ccc(Cl)cc2)=C/C1=C\c1ccccc1` are 18.9%, 36%, 0.9 and 0.522 nmol/mg protein.
On to `COc1ccc(/C=C2\C=C(c3ccc(Cl)cc3)OC2=O)cc1`, for which the inhibition in vivo at 20 mg/kg with Rattus norvegicus [1] turned out to be 4%; with Rattus norvegicus [2], 32.3%. For the same compound, the UI with Rattus norvegicus [5] came out at 0.5. Besides, the Activity in the data set on Gastric mucosa was found to be 0.545 nmol/mg protein.
Consider `O=C1OC(c2ccc(Cl)cc2)=C/C1=C\c1ccc(F)cc1`, for which the inhibition in vivo at 20 mg/kg worked out at 41.3% in the data set on Rattus norvegicus [1] and 70.4% in the data set with Rattus norvegicus [2]. The values for the Activity in the data set with Mus musculus [3], with Mus musculus [4] and in the data set on Gastric mucosa were 12.9 s, 50.6% and 0.329 nmol/mg protein, respectively. The same compound came in with a UI with Rattus norvegicus [5] of 0.4.
For `CC(C)Cc1ccc(C(C)C(=O)O)cc1` (configuration not stated) [IBUPROFEN], the inhibition in vivo at 20 mg/kg with Rattus norvegicus [1] came out at 80.9%; in the data set on Rattus norvegicus [2], 89.5%. In addition, the Activity with Mus musculus [3] amounted to 14.4 s; in the data set on Mus musculus [4], 65.06%. This compound also showed a UI in the data set with Rattus norvegicus [5] of 0.9.
In the case of `COc1ccc(/C=C2\C=C(c3ccc(Cl)cc3)OC2=O)cc1OC`, the inhibition in vivo at 20 mg/kg amounted to 9.33% with Rattus norvegicus [1] and 36% in the data set on Rattus norvegicus [2]. Also, the UI in the data set with Rattus norvegicus [5] came to 0.3. The Activity in the data set on Gastric mucosa is recorded as 0.533 nmol/mg protein.
In the same order, the values of `O=C1OC(c2ccc(Cl)cc2)=C/C1=C\c1ccc([N+](=O)[O-])cc1` are 4%, 36%, 0.4 and 0.549 nmol/mg protein.
With `O=C1/C(=C/c2ccc(Cl)cc2)C=C(c2ccc(Cl)cc2)N1Cc1ccccc1`, the inhibition in vivo at 20 mg/kg with Rattus norvegicus [1] was 58.7%; in the data set with Rattus norvegicus [2], 88.9%. Besides, the Activity with Mus musculus [3] was 11.55 s; with Mus musculus [4], 57.83%; in the data set with Gastric mucosa it was 0.31 nmol/mg protein. The same compound registered a UI with Rattus norvegicus [5] of 0.1.
Turning to `O=C1/C(=C/c2ccc([N+](=O)[O-])cc2)C=C(c2ccc(Cl)cc2)N1Cc1ccccc1`, the inhibition in vivo at 20 mg/kg in the data set with Rattus norvegicus [1] came to 12%; with Rattus norvegicus [2], 19.8%. In the data set with Rattus norvegicus [5], this compound gave a UI of 0.4. The Activity in the data set on Gastric mucosa turned out to be 0.403 nmol/mg protein.
For the compound `O=C1OC(c2ccc(Cl)cc2)=C/C1=C\c1ccc(Cl)cc1`, the inhibition in vivo at 20 mg/kg is 40% in the data set with Rattus norvegicus [1] and 69.1% with Rattus norvegicus [2]. For the same compound, the Activity in the data set on Mus musculus [3] is on record as 12.67 s; with Mus musculus [4], 44.57%; with Gastric mucosa, 0.403 nmol/mg protein. The UI with Rattus norvegicus [5] was found to be 0.2.
In the case of `O=C1/C(=C/c2ccc(F)cc2)C=C(c2ccc(Cl)cc2)N1Cc1ccccc1`, the inhibition in vivo at 20 mg/kg was determined as 58.7% in the data set with Rattus norvegicus [1] and 89.5% with Rattus norvegicus [2]. Moreover, the figures for the Activity in the data set with Mus musculus [3], in the data set with Mus musculus [4] and in the data set with Gastric mucosa were 13.3 s, 59.03% and 0.401 nmol/mg protein, respectively. This compound registered a UI in the data set with Rattus norvegicus [5] of 0.2.
For the compound `O=C1OC(c2ccc(Cl)cc2)=C/C1=C\c1ccc(Cl)cc1Cl`, the inhibition in vivo at 20 mg/kg with Rattus norvegicus [1] turned out to be 53.3%; in the data set with Rattus norvegicus [2], 72.6%. Besides, the values for the Activity with Mus musculus [3], in the data set with Mus musculus [4] and with Gastric mucosa were 11.86 s, 49.39% and 0.388 nmol/mg protein, respectively. In addition, the UI in the data set on Rattus norvegicus [5] is recorded as 0.1.
For `COc1cc(/C=C2\C=C(c3ccc(Cl)cc3)N(Cc3ccccc3)C2=O)ccc1O`, the values for the inhibition in vivo at 20 mg/kg in the data set with Rattus norvegicus [1] and with Rattus norvegicus [2] were 36% and 42%, respectively. The UI in the data set on Rattus norvegicus [5] was 0.5. Besides, the Activity in the data set on Gastric mucosa is 0.558 nmol/mg protein.
For the compound `O=C1/C(=C/c2ccccc2)C=C(c2ccc(Cl)cc2)N1Cc1ccccc1`, the inhibition in vivo at 20 mg/kg in the data set with Rattus norvegicus [1] amounted to 24%; in the data set on Rattus norvegicus [2], 37%. This compound showed a UI in the data set on Rattus norvegicus [5] of 0.6. The Activity with Gastric mucosa is reported as 0.605 nmol/mg protein.
On to `O=C1OC(c2ccc(Cl)cc2)=C/C1=C\c1ccccc1[N+](=O)[O-]`, for which the figures for the inhibition in vivo at 20 mg/kg in the data set on Rattus norvegicus [1] and with Rattus norvegicus [2] were 4% and 18.5%, respectively. The compound further yielded a UI with Rattus norvegicus [5] of 0.6. Moreover, the Activity in the data set on Gastric mucosa is listed as 0.429 nmol/mg protein.
